Columns and labels:
[1] = Drug uptake in C57BL mouse visceral adipose tissue at 176 umol/kg administered with high fat diet after 2 weeks by HPLC/UV analysis; format: ADME; conditions: in vivo, po, 336 h
Outline: (§1)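 Mice received the lipid-mimetic derivatives chronically for 2 weeks. Pterostilbene and its metabolites were then quantified in blood and organs, and values are reported as mean ± st. dev. across animals.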

[2] = target: T1, Pancreatic triacylglycerol lipase (Sus scrofa, UniProt P00591); experiment: Prodrug conversion assessed as porcine pancreatic lipase-mediated formation of 10-((4-(3,5-dimethoxystyryl)phenoxy)carbonylamino)decanoic acid by measuring hydrolysis rate constant K3 by HPLC/UV analysis; format: ADME; conditions: pig
T1 sequence (P00591 whole entry): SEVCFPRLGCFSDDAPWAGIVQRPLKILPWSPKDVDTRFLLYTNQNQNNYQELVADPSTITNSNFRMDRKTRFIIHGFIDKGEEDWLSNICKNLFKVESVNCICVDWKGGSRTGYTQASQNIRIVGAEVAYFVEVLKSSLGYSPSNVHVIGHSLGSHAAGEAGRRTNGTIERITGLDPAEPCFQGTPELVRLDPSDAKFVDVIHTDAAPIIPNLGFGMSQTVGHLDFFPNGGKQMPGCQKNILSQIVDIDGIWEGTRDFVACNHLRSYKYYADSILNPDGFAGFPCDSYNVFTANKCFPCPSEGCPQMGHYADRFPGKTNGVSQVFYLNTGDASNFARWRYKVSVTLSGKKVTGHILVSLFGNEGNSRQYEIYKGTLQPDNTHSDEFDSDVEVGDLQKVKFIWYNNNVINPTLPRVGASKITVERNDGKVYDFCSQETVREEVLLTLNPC

[3] = Drug uptake in C57BL mouse subcutaneous adipose tissue at 176 umol/kg administered with high fat diet after 2 weeks by HPLC/UV analysis; format: ADME; conditions: in vivo, po, 336 h; outline: as §1
[4] = tested on: Liver; experiment: Drug uptake in C57BL mouse liver at 176 umol/kg administered with high fat diet after 2 weeks by HPLC/UV analysis; format: ADME, tissue-based; conditions: in vivo, po, 336 h; outline: as §1
[5] = tested on: Blood; experiment: Drug uptake in C57BL mouse bloodstream at 176 umol/kg administered with high fat diet after 2 weeks by HPLC/UV analysis; format: ADME, tissue-based; conditions: po, 336 h; outline: as §1
[6] = Drug uptake in C57BL mouse visceral adipose tissue assessed as retention time at 176 umol/kg administered with high fat diet after 2 weeks by HPLC/UV analysis; format: ADME; conditions: in vivo, po, 336 h
[7] = target: T1, Pancreatic triacylglycerol lipase; experiment: Prodrug conversion assessed as porcine pancreatic lipase-mediated formation of 2-(10-((4-(3,5-dimethoxystyryl)phenoxy)carbonylamino)decanoyloxy)-3-hydroxypropyl oleate by measuring hydrolysis rate constant K1 by HPLC/UV analysis; format: ADME; conditions: pig
[8] = target: T1, Pancreatic triacylglycerol lipase; experiment: Prodrug conversion assessed as porcine pancreatic lipase-mediated formation of 1,3-dihydroxypropan-2-yl 10-((4-(3,5-dimethoxystyryl)phenoxy)carbonylamino)decanoate by measuring hydrolysis rate constant K2 by HPLC/UV analysis; format: ADME; conditions: pig
[9] = target: T1, Pancreatic triacylglycerol lipase; experiment: Prodrug conversion assessed as porcine pancreatic lipase-mediated formation of 1-(10-((4-(3,5-dimethoxystyryl)phenoxy)carbonylamino)decanoyloxy)-3-hydroxypropan-2-yl oleate, 10-((4-(3,5-dimethoxystyryl)phenoxy)carbonylamino)decanoic acid by measuring hydrolysis rate constant K1 by HPLC/UV analysis; format: ADME; conditions: pig
[10] = target: T1, Pancreatic triacylglycerol lipase; experiment: Prodrug conversion assessed as porcine pancreatic lipase-mediated formation of 10-((4-(3,5-dimethoxystyryl)phenoxy)carbonylamino)decanoic acid by measuring hydrolysis rate constant K2 by HPLC/UV analysis; format: ADME; conditions: pig
[11] = target: T1, Pancreatic triacylglycerol lipase; experiment: Prodrug conversion assessed as porcine pancreatic lipase mediated formation of 10-((4-(3,5-dimethoxystyryl)phenoxy)carbonylamino)decanoic acid by measuring hydrolysis rate constant by HPLC/UV analysis; format: ADME; conditions: pig

| SMILES | Drug uptake [1] | K [2] [h⁻¹] | Drug uptake [3] | Drug uptake [4] | Drug uptake [5] | Retention time [6] [min] | K [7] [h⁻¹] | K [8] [h⁻¹] | K [9] [h⁻¹] | K [10] [h⁻¹] | K [11] [h⁻¹] |
| --- | --- | --- | --- | --- | --- | --- | --- | --- | --- | --- | --- |
| CCCCCCCC/C=C\CCCCCCCC(=O)OCC(COC(=O)CCCCCCC/C=C\CCCCCCCC)OC(=O)CCCCCCCCCNC(=O)Oc1ccc(/C=C/c2cc(OC)cc(OC)c2)cc1 | Active | 0.24 | Active | Active | Not Active | 5.8 to 6.5 | 3.04 | 9.49 |  |  |  |
| CCCCCCCC/C=C\CCCCCCCC(=O)OCC(COC(=O)CCCCCCCCCNC(=O)Oc1ccc(/C=C/c2cc(OC)cc(OC)c2)cc1)OC(=O)CCCCCCC/C=C\CCCCCCCC (stereo not given) | Active |  | Active | Active | Not Active |  |  |  | 3.24 | 46.8 | 2.88 |
